Assay results published in ChEMBL document CHEMBL3045435, “Synthesis and fungicidal activity of macrolactams and macrolactones with an oxime ether side chain” (J Agric Food Chem, 2007).
Converted amounts (≈) assume the structure as drawn.

Each molecule was assayed on Rhizoctonia solani (assay: Fungicidal activity against Rhizoctonia solani assessed as growth inhibition).
Assay type: functional, organism-based
How it was run: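 Mycelium growth rate test on Rhizoctonia solani Kühn. Inhibition rate was measured at 100, 50, 25, 12.5 and 6.25 µg/mL. EC50 was estimated by logistic analysis. A commercial fungicide reference was run under the same conditions.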

Row | SMILES | EC50
1 | CCCON=C1CCCCCCCCCCC(=O)NCCC1 | 4.6 µg/mL (≈ 14.8 µM)

The molecules below were run on Botryosphaeria berengeriana (assay: Fungicidal activity against Botryosphaeria berengeriana Nose (apple ring spot fungi) assessed as growth inhibition).
Assay type: functional, organism-based

Row | SMILES | EC50
2 | CCCON=C1CCCCCCCCCCC(=O)NCCC1 | 13.8 µg/mL (≈ 44.4 µM)

What follows are molecules tested on Botrytis cinerea (assay: Fungicidal activity against Botryotinia fuckeliana assessed as growth inhibition).
Assay type: functional, organism-based

Row | SMILES | EC50
3 | CCCON=C1CCCCCCCCCCC(=O)NCCC1 | 8.6 µg/mL (≈ 27.7 µM)

Each molecule was assayed on Phytophthora capsici (assay: Fungicidal activity against Phytophthora capsici assessed as growth inhibition).
Assay type: functional, organism-based

Row | SMILES | EC50
4 | CCCON=C1CCCCCCCCCCC(=O)NCCC1 | 57.8 µg/mL (≈ 186 µM)

The molecules below were run on Rhizoctonia solani (assay: Fungicidal activity against Rhizoctonia solani by mycelium growth rate test).
Assay type: functional, organism-based

Row | SMILES | EC50
5 | CCCO/N=C1\CCCCCCCCCCC(=O)NCCC1 | 3.62 µg/mL (≈ 11.7 µM)
6 | CCCCCCCCCCCCCCO/N=C1\CCCCCCCCCCC(=O)NCC1 | 69.1 µg/mL (≈ 153 µM)
7 | O=C1CCCCCCCCCC/C(=N\OCc2ccc(F)cc2)CCN1 | 12.1 µg/mL (≈ 33.3 µM)
8 | CCCO/N=C1/CCCCCCCCCCC(=O)NCCC1 | 13.1 µg/mL (≈ 42.3 µM)
9 | CCCCO/N=C1\CCCCCCCCCCC(=O)NCC1 | 7.21 µg/mL (≈ 23.2 µM)
10 | O=C1CCCCCCCCCC/C(=N/OCc2cccnc2)CCN1 | 56.4 µg/mL (≈ 163 µM)
11 | Cc1ccc(CO/N=C2\CCCCCCCCCCC(=O)NCC2)cc1 | 50.5 µg/mL (≈ 141 µM)
12 | CCCCO/N=C1/CCCCCCCCCCC(=O)NCCC1 | 3.97 µg/mL (≈ 12.2 µM)
13 | O=C1CCCCCCCCCC/C(=N\OCc2ccc(Cl)cc2)CCCN1 | 164 µg/mL (≈ 418 µM)
14 | O=C1CCCCCCCCCC/C(=N/OCc2ccccc2)CCN1 | 18.1 µg/mL (≈ 52.7 µM)
15 | O=C1CCCCCCCCCC/C(=N/OCc2c(F)cccc2Cl)CCCN1 | 2.34 µg/mL (≈ 5.69 µM)
16 | O=C1CCCCCCCCCC/C(=N\OCc2ccccc2)CCN1 | 7.24 µg/mL (≈ 21 µM)
17 | O=C1CCCCCCCCCC/C(=N\OCc2ccc(Cl)cc2Cl)CCN1 | 106 µg/mL (≈ 256 µM)
18 | O=C1CCCCCCCCCC/C(=N\OCc2cccnc2)CCN1 | 52.5 µg/mL (≈ 152 µM)
19 | O=C1CCCCCCCCCC/C(=N/OCc2ccc(Cl)cc2Cl)CCN1 | 100 µg/mL (≈ 242 µM)
20 | O=C1CCCCCCCCCC/C(=N/OCc2c(F)cccc2Cl)CCN1 | 1730 µg/mL (≈ 4370 µM)
21 | CCCCCCCCCCCCCCCCON=C1CCCCCCCCCCC(=O)OCCC1 | 40.4 µg/mL (≈ 81.8 µM)
22 | O=C1CCCCCCCCCC/C(=N\OCc2c(F)cccc2Cl)CCN1 | 43 µg/mL (≈ 108 µM)
23 | CCCCO/N=C1\CCCCCCCCCCC(=O)NCCC1 | 2.34 µg/mL (≈ 7.21 µM)
24 | O=C1CCCCCCCCCC/C(=N\OCc2c(F)cccc2Cl)CCCN1 | 6.21 µg/mL (≈ 15.1 µM)

Row | SMILES | EC50
25 | CCO/N=C1\CCCCCCCCCCC(=O)NCCC1 | 22.7 µg/mL (≈ 76.7 µM)
26 | O=C1CCCCCCCCCC/C(=N\OCc2ccc([N+](=O)[O-])cc2)CCN1 | 166 µg/mL (≈ 427 µM)
27 | CCCCCCCCCCCCCCO/N=C1/CCCCCCCCCCC(=O)NCC1 | 101 µg/mL (≈ 224 µM)
28 | O=C1CCCCCCCCCC/C(=N/OCc2ccc(F)cc2)CCN1 | 74.9 µg/mL (≈ 207 µM)
29 | CCCO/N=C1/CCCCCCCCCCC(=O)NCC1 | 22.1 µg/mL (≈ 74.5 µM)
30 | O=C1CCCCCCCCCC/C(=N/OCc2ccccc2)CCCN1 | 5.84 µg/mL (≈ 16.3 µM)
31 | CCCCCCCCCCCCCCCCO/N=C1/CCCCCCCCCCC(=O)NCC1 | 135 µg/mL (≈ 282 µM)
32 | O=C1CCCCCCCCCC/C(=N/OCc2ccc(Cl)cc2)CCCN1 | 68.4 µg/mL (≈ 174 µM)
33 | C=CCON=C1CCCCCCCCCCC(=O)OCCC1 | 12.8 µg/mL (≈ 41.2 µM)
34 | C=CCO/N=C1\CCCCCCCCCCC(=O)NCC1 | 21.8 µg/mL (≈ 73.9 µM)
35 | O=C1CCCCCCCCCCC(=NOCc2c(F)cccc2Cl)CCCO1 | 51.3 µg/mL (≈ 124 µM)
36 | CCCCON=C1CCCCCCCCCCC(=O)OCCC1 | 13.4 µg/mL (≈ 41 µM)
37 | C=CCO/N=C1/CCCCCCCCCCC(=O)NCCC1 | 45.6 µg/mL (≈ 148 µM)
38 | C=CCO/N=C1\CCCCCCCCCCC(=O)NCCC1 | 15.9 µg/mL (≈ 51.6 µM)
39 | Cc1ccc(CO/N=C2/CCCCCCCCCCC(=O)NCC2)cc1 | 111 µg/mL (≈ 310 µM)
40 | CCCCCCCO/N=C1/CCCCCCCCCCC(=O)NCC1 | 209 µg/mL (≈ 594 µM)
41 | C=CCO/N=C1/CCCCCCCCCCC(=O)NCC1 | 44 µg/mL (≈ 150 µM)
42 | O=C1CCCCCCCCCCC(=NOCc2ccccc2)CCCO1 | 45.1 µg/mL (≈ 126 µM)
43 | CCCCCCCCCCCCCCCCO/N=C1/CCCCCCCCCCC(=O)NCCC1 | 47.8 µg/mL (≈ 96.9 µM)
44 | O=C1CCCCCCCCCC/C(=N\OCc2ccc(Cl)cc2)CCN1 | 84.8 µg/mL (≈ 224 µM)

Row | SMILES | EC50
45 | CO/N=C1\CCCCCCCCCCC(=O)NCC1 | 55.8 µg/mL (≈ 208 µM)
46 | CCCON=C1CCCCCCCCCCC(=O)OCCC1 | 8.08 µg/mL (≈ 25.9 µM)
47 | CCCCCCCCCCCCCCCCO/N=C1\CCCCCCCCCCC(=O)NCCC1 | 51.5 µg/mL (≈ 104 µM)
48 | O=C1CCCCCCCCCC/C(=N/OCc2ccc(Cl)cc2)CCN1 | 97.2 µg/mL (≈ 257 µM)
49 | COC(=O)Nc1nc2ccccc2[nH]1 [CARBENDAZIM] | 1.54 µg/mL (≈ 8.05 µM)
50 | CO/N=C1/CCCCCCCCCCC(=O)NCC1 | 51.3 µg/mL (≈ 191 µM)
51 | O=C1CCCCCCCCCC/C(=N\OCc2ccccc2)CCCN1 | 8.28 µg/mL (≈ 23.1 µM)
52 | CC(C)CO/N=C1\CCCCCCCCCCC(=O)NCC1 | 30.4 µg/mL (≈ 97.8 µM)
53 | O=C1CCCCCCCCCC/C(=N/OCc2ccc([N+](=O)[O-])cc2)CCN1 | 49.3 µg/mL (≈ 127 µM)
54 | CCCCCCCO/N=C1\CCCCCCCCCCC(=O)NCCC1 | 27.9 µg/mL (≈ 76.1 µM)
55 | CCCCCCCO/N=C1\CCCCCCCCCCC(=O)NCC1 | 50.3 µg/mL (≈ 143 µM)
56 | CCCCCCCON=C1CCCCCCCCCCC(=O)OCCC1 | 9.68 µg/mL (≈ 26.3 µM)
57 | CCCO/N=C1\CCCCCCCCCCC(=O)NCC1 | 9.11 µg/mL (≈ 30.7 µM)
58 | CCCCCCCCCCCCCCCCO/N=C1\CCCCCCCCCCC(=O)NCC1 | 127 µg/mL (≈ 266 µM)
59 | CCCCO/N=C1/CCCCCCCCCCC(=O)NCC1 | 55.1 µg/mL (≈ 177 µM)
60 | CCO/N=C1\CCCCCCCCCCC(=O)NCC1 | 25.8 µg/mL (≈ 91.5 µM)
61 | CC(C)CO/N=C1/CCCCCCCCCCC(=O)NCC1 | 48.4 µg/mL (≈ 156 µM)
62 | O=C1CCCCCCCCCCC(=NOCc2ccc(Cl)cc2)CCCO1 | 19.6 µg/mL (≈ 49.8 µM)
63 | CCCCCCCO/N=C1/CCCCCCCCCCC(=O)NCCC1 | 19.2 µg/mL (≈ 52.5 µM)

These molecules were tested on Alternaria kikuchiana (assay: Fungicidal activity against Alternaria kikuchiana (pear black spot fungi) assessed as growth inhibition).
Assay type: functional, organism-based

Row | SMILES | EC50
64 | CCCON=C1CCCCCCCCCCC(=O)NCCC1 | 1.2 µg/mL (≈ 3.86 µM)

What follows are molecules tested on Fusarium oxysporum f. sp. vasinfectum (assay: Fungicidal activity against cotton Fusarium oxysporum f. sp. vasinfectum (fusarium wilt fungi) assessed as growth inhibition).
Assay type: functional, organism-based

Row | SMILES | EC50
65 | CCCON=C1CCCCCCCCCCC(=O)NCCC1 | 29 µg/mL (≈ 93.4 µM)

These molecules were tested on Colletotrichum lagenaria (assay: Fungicidal activity against Colletotrichum lagenaria assessed as growth inhibition).
Assay type: functional, organism-based

Row | SMILES | EC50
66 | CCCON=C1CCCCCCCCCCC(=O)NCCC1 | 23.9 µg/mL (≈ 77 µM)

The molecules below were run on Alternaria solani (assay: Fungicidal activity against Alternaria solani assessed as growth inhibition).
Assay type: functional, organism-based

Row | SMILES | EC50
67 | CCCON=C1CCCCCCCCCCC(=O)NCCC1 | 44.2 µg/mL (≈ 142 µM)

What follows are molecules tested on Phomopsis asparagi (assay: Fungicidal activity against Phomopsis asparagi assessed as growth inhibition).
Assay type: functional, organism-based

Row | SMILES | EC50
68 | CCCON=C1CCCCCCCCCCC(=O)NCCC1 | 12 µg/mL (≈ 38.6 µM)

The molecules below were run on Phyllosticta (assay: Fungicidal activity against Phyllospicpa physaleos Sacc (tomato southern blight fungi) assessed as growth inhibition).
Assay type: functional, organism-based

Row | SMILES | EC50
69 | CCCON=C1CCCCCCCCCCC(=O)NCCC1 | 1.9 µg/mL (≈ 6.12 µM)

These molecules were tested on Fulvia fulva (assay: Fungicidal activity against Passalora fulva Cooke (tomato leaf mold fungi) assessed as growth inhibition).
Assay type: functional, organism-based

Row | SMILES | EC50
70 | CCCON=C1CCCCCCCCCCC(=O)NCCC1 | 53.1 µg/mL (≈ 171 µM)

What follows are molecules tested on Verticillium albo-atrum (assay: Fungicidal activity against Vercicillium albo-atrum assessed as growth inhibition).
Assay type: functional, organism-based

Row | SMILES | EC50
71 | CCCON=C1CCCCCCCCCCC(=O)NCCC1 | 19.3 µg/mL (≈ 62.2 µM)

These molecules were tested on Pythium aphanidermatum (assay: Fungicidal activity against Pythium aphanidermatum assessed as growth inhibition).
Assay type: functional, organism-based

Row | SMILES | EC50
72 | CCCON=C1CCCCCCCCCCC(=O)NCCC1 | 33.3 µg/mL (≈ 107 µM)
